Results pooled from the literature.
Each line is one published result; the experiments were not run side by side.
Target: Fibroblast growth factor receptor 1 (FGFR1, Homo sapiens, UniProt P11362)
Observed: enzyme activity
Action: inhibitor

Structure (SMILES)	test	setting	remaining activity
Cn1c(=O)n(-c2ccc(C(C)(C)C#N)cc2)c2c3cc(-c4cnc5ccccc5c4)ccc3ncc21	–	10 µM	106%
Cc1cnc(NC2CCOCC2)nc1-n1cnc(C(=O)NC(CN)c2cc(F)cc(Cl)c2)c1 (stereo not drawn)	radiometric	1 µM	118%
CC(C)(O)[C@H]1CC[C@H](Nc2ccc3ncc(-c4cccc(C(F)(F)F)c4)n3n2)CC1	–	1 µM	97%
CC(C)(C)C(=O)c1sc(NC2CCCCC2)nc1N	–	10 µM	87%
CCCOc1ccc(OC)c(F)c1C(=O)c1ccc(C(=O)N[C@@H]2CNC[C@H]2NC(=O)c2ccc3[nH]ncc3c2)cc1	–	10 µM	28%
CC(C)(C)c1nc(-c2cccc(NS(=O)(=O)c3c(F)cccc3F)c2F)c(-c2ccnc(N)n2)s1	radiometric	1 µM	89%
Cc1[nH]c(/C=C2\C(=O)Nc3ccc(F)cc32)c(C)c1C(=O)N[C@H]1CCN(C(=O)N(C)C)C1	–	0.1 µM	122%
COc1cc(Cl)c(C(=O)N[C@@H](CN[C@H]2CC[C@@H](N)CC2)Cc2ccc(C#N)cc2)cc1-c1ccc(CN[C@H](C)c2ccc(C)cc2)o1	–	1 µM	94%
CCN(CC)CCNC(=O)c1c(C)[nH]c(/C=C2\C(=O)Nc3ccc(F)cc32)c1C	–	0.1 µM	79%
Nc1nc(NC2CCCCC2)sc1C(=O)c1ccccc1	–	10 µM	97%
COc1cc(Nc2cnc(C#N)c(O[C@H](C)CN(C)C)n2)ncc1-c1cnn(C)c1	radiometric	10 µM	39%
O=C(Nc1cnn(-c2csc(C(=O)NC3COC3)c2)c1)Nc1c(F)cccc1Cl	–	5 µM	91.4%
